{"source": "ChEMBL document CHEMBL5724801", "about": "“EUbOPEN Chemogenomics Library - Multiplex” (2024)", "tested_on": "HEK-293T", "assay": "Multiplex assay against HEK293T", "format": "toxicity, cell-based", "conditions": "human", "method_in_brief": "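At seeding, live cells were stained with Hoechst33342, BioTracker Green Microtubule Cytoskeleton Dye, MitoTracker Red and Annexin V Alexa Fluor 680. After compound addition they were imaged on a CQ1 microscope at 37°C and 5% CO2, and CellPathfinder machine-learning gating sorted them into Hoechst high-intensity objects or normal cells, with normal cells further split into healthy, pyknosed or fragmented nuclei and pyknosed cells into mitotic or apoptotic. Tubulin, mitochondrial-mass and membrane-permeability phenotypes are given as per cents of cells with healthy nuclei.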", "key": {"[1]": {"conditions": "12 h, 1 µM, compound concentration 1 uM"}, "[2]": {"conditions": "12 h, 10 µM, compound concentration 10 uM"}, "[3]": {"conditions": "24 h, 1 µM, compound concentration 1 uM"}, "[4]": {"conditions": "24 h, 10 µM, compound concentration 10 uM"}, "[5]": {"conditions": "48 h, 1 µM, compound concentration 1 uM"}, "[6]": {"conditions": "48 h, 10 µM, compound concentration 10 uM"}}, "note": "Several values for one entry are separate records, joined by “and”; a condition that tells them apart may be missing. Equal entries are not always repeated.", "data": [{"smiles": "Cc1ccc(-c2c(C(=O)CF)n(CCCO)c3ncnc(N)c23)cc1", "values": [{"measurement": "Population Apoptotic (%)", "setting": "[1]", "value": "10.53% and 14.63%"}, {"measurement": "Population Fragmented Nuclei (%)", "setting": "[1]", "value": "2.38% and 4.08%"}, {"measurement": "Population Hoechst High Intensity Objects (%)", "setting": "[1]", "value": 0, "unit": "%"}, {"measurement": "Population Membrane Permeable-Phenotype (%)", "setting": "[1]", "value": "0% and 5.56%"}, {"measurement": "Population Mitotic Cells (%)", "setting": "[1]", "value": "89.47% and 85.37%"}, {"measurement": "Population Normal (%)", "setting": "[1]", "value": 100, "unit": "%"}, {"measurement": "Population Pyknosed Nuclei (%)", "setting": "[1]", "value": "38.78% and 83.67%"}, {"measurement": "Total Cell Count", "setting": "[1]", "value": "294 and 147"}, {"measurement": "Population Apoptotic (%)", "setting": "[2]", "value": "9.68% and 15.93%"}, {"measurement": "Population Fragmented Nuclei (%)", "setting": "[2]", "value": "5.7% and 4.44%"}, {"measurement": "Population Hoechst High Intensity Objects (%)", "setting": "[2]", "value": "0.33% and 0%"}, {"measurement": "Population Membrane Permeable-Phenotype (%)", "setting": "[2]", "value": "1.91% and 0%"}, {"measurement": "Population Mitochondria Different-Phenotype (%)", "setting": "[2]", "value": "38.22% and 25%"}, {"measurement": "Population Mitotic Cells (%)", "setting": "[2]", "value": "90.32% and 84.07%"}, {"measurement": "Population Normal (%)", "setting": "[2]", "value": "99.67% and 100%"}, {"measurement": "Population Pyknosed Nuclei (%)", "setting": "[2]", "value": "41.61% and 83.7%"}, {"measurement": "Population Tubulin-Different-Phenotype (%)", "setting": "[2]", "value": "17.83% and 37.5%"}, {"measurement": "Total Cell Count", "setting": "[2]", "value": "299 and 135"}, {"measurement": "Population Apoptotic (%)", "setting": "[3]", "value": "6.73% and 15.13%"}, {"measurement": "Population Fragmented Nuclei (%)", "setting": "[3]", "value": "3.4% and 2.5%"}, {"measurement": "Population Hoechst High Intensity Objects (%)", "setting": "[3]", "value": 0, "unit": "%"}, {"measurement": "Population Membrane Permeable-Phenotype (%)", "setting": "[3]", "value": "2.86% and 0%"}, {"measurement": "Population Mitochondria Different-Phenotype (%)", "setting": "[3]", "value": "14.57% and 8.11%"}, {"measurement": "Population Mitotic Cells (%)", "setting": "[3]", "value": "93.27% and 84.87%"}, {"measurement": "Population Normal (%)", "setting": "[3]", "value": 100, "unit": "%"}, {"measurement": "Population Tubulin-Different-Phenotype (%)", "setting": "[3]", "value": "10.86% and 5.41%"}, {"measurement": "Total Cell Count", "setting": "[3]", "value": "470 and 160"}, {"measurement": "Population Apoptotic (%)", "setting": "[4]", "value": "19.61% and 24.07%"}, {"measurement": "Population Fragmented Nuclei (%)", "setting": "[4]", "value": "2.25% and 2.94%"}, {"measurement": "Population Healthy Nuclei (%)", "setting": "[4]", "value": "74.77% and 33.53%"}, {"measurement": "Population Hoechst High Intensity Objects (%)", "setting": "[4]", "value": 0, "unit": "%"}, {"measurement": "Population Membrane Permeable-Phenotype (%)", "setting": "[4]", "value": "0.9% and 0%"}, {"measurement": "Population Mitotic Cells (%)", "setting": "[4]", "value": "80.39% and 75.93%"}, {"measurement": "Population Normal (%)", "setting": "[4]", "value": 100, "unit": "%"}, {"measurement": "Population Pyknosed Nuclei (%)", "setting": "[4]", "value": "22.97% and 63.53%"}, {"measurement": "Population Tubulin-Different-Phenotype (%)", "setting": "[4]", "value": "24.4% and 8.77%"}, {"measurement": "Total Cell Count", "setting": "[4]", "value": "444 and 170"}, {"measurement": "Population Fragmented Nuclei (%)", "setting": "[5]", "value": "1.92% and 2.58%"}, {"measurement": "Population Healthy Nuclei (%)", "setting": "[5]", "value": "88.16% and 57.22%"}, {"measurement": "Population Hoechst High Intensity Objects (%)", "setting": "[5]", "value": 0, "unit": "%"}, {"measurement": "Population Membrane Permeable-Phenotype (%)", "setting": "[5]", "value": "5.14% and 2.7%"}, {"measurement": "Population Mitochondria Different-Phenotype (%)", "setting": "[5]", "value": "13.34% and 21.62%"}, {"measurement": "Population Mitotic Cells (%)", "setting": "[5]", "value": "97.67% and 83.33%"}, {"measurement": "Population Normal (%)", "setting": "[5]", "value": 100, "unit": "%"}, {"measurement": "Population Apoptotic (%)", "setting": "[6]", "value": "7.29% and 16.44%"}, {"measurement": "Population Fragmented Nuclei (%)", "setting": "[6]", "value": "3.41% and 2.51%"}, {"measurement": "Population Healthy Nuclei (%)", "setting": "[6]", "value": "87.23% and 60.8%"}, {"measurement": "Population Hoechst High Intensity Objects (%)", "setting": "[6]", "value": 0, "unit": "%"}, {"measurement": "Population Membrane Permeable-Phenotype (%)", "setting": "[6]", "value": "3.58% and 0.83%"}, {"measurement": "Population Mitochondria Different-Phenotype (%)", "setting": "[6]", "value": "25.47% and 33.88%"}, {"measurement": "Population Mitotic Cells (%)", "setting": "[6]", "value": "92.71% and 83.56%"}, {"measurement": "Population Normal (%)", "setting": "[6]", "value": 100, "unit": "%"}]}, {"smiles": "Cc1c(-c2cc(-c3ccccc3Cl)no2)cnn1C1CCNCC1.Cl", "values": [{"measurement": "Population Apoptotic (%)", "setting": "[1]", "value": "10.39% and 11.29%"}, {"measurement": "Population Fragmented Nuclei (%)", "setting": "[1]", "value": "3.59% and 2.19%"}, {"measurement": "Population Hoechst High Intensity Objects (%)", "setting": "[1]", "value": "0.28% and 0%"}, {"measurement": "Population Membrane Permeable-Phenotype (%)", "setting": "[1]", "value": 0, "unit": "%"}, {"measurement": "Population Mitochondria Different-Phenotype (%)", "setting": "[1]", "value": "33.33% and 20%"}, {"measurement": "Population Mitotic Cells (%)", "setting": "[1]", "value": "89.61% and 88.71%"}, {"measurement": "Population Normal (%)", "setting": "[1]", "value": "99.72% and 100%"}, {"measurement": "Population Pyknosed Nuclei (%)", "setting": "[1]", "value": "42.54% and 90.51%"}, {"measurement": "Population Tubulin-Different-Phenotype (%)", "setting": "[1]", "value": "9.74% and 20%"}, {"measurement": "Total Cell Count", "setting": "[1]", "value": "363 and 137"}, {"measurement": "Population Apoptotic (%)", "setting": "[2]", "value": "15.64% and 14.06%"}, {"measurement": "Population Fragmented Nuclei (%)", "setting": "[2]", "value": "1.78% and 2.96%"}, {"measurement": "Population Hoechst High Intensity Objects (%)", "setting": "[2]", "value": "0.44% and 0%"}, {"measurement": "Population Membrane Permeable-Phenotype (%)", "setting": "[2]", "value": "2.38% and 0%"}, {"measurement": "Population Mitochondria Different-Phenotype (%)", "setting": "[2]", "value": "42.86% and 33.33%"}, {"measurement": "Population Mitotic Cells (%)", "setting": "[2]", "value": "84.36% and 85.94%"}, {"measurement": "Population Normal (%)", "setting": "[2]", "value": "99.56% and 100%"}, {"measurement": "Population Pyknosed Nuclei (%)", "setting": "[2]", "value": "79.56% and 94.81%"}, {"measurement": "Population Tubulin-Different-Phenotype (%)", "setting": "[2]", "value": "78.57% and 100%"}, {"measurement": "Total Cell Count", "setting": "[2]", "value": "226 and 135"}, {"measurement": "Population Apoptotic (%)", "setting": "[3]", "value": "16.36% and 12.04%"}, {"measurement": "Population Fragmented Nuclei (%)", "setting": "[3]", "value": "2.54% and 2.07%"}, {"measurement": "Population Healthy Nuclei (%)", "setting": "[3]", "value": "62.58% and 23.45%"}, {"measurement": "Population Hoechst High Intensity Objects (%)", "setting": "[3]", "value": "0.21% and 0.68%"}, {"measurement": "Population Membrane Permeable-Phenotype (%)", "setting": "[3]", "value": "1.35% and 0%"}, {"measurement": "Population Mitochondria Different-Phenotype (%)", "setting": "[3]", "value": "20.61% and 26.47%"}, {"measurement": "Population Mitotic Cells (%)", "setting": "[3]", "value": "83.64% and 87.96%"}, {"measurement": "Population Normal (%)", "setting": "[3]", "value": "99.79% and 99.32%"}, {"measurement": "Population Pyknosed Nuclei (%)", "setting": "[3]", "value": "34.88% and 74.48%"}, {"measurement": "Population Tubulin-Different-Phenotype (%)", "setting": "[3]", "value": "23.31% and 17.65%"}, {"measurement": "Population Apoptotic (%)", "setting": "[4]", "value": "46.71% and 55.88%"}, {"measurement": "Population Fragmented Nuclei (%)", "setting": "[4]", "value": "1.42% and 2.05%"}, {"measurement": "Population Hoechst High Intensity Objects (%)", "setting": "[4]", "value": "1.85% and 0.68%"}, {"measurement": "Population Membrane Permeable-Phenotype (%)", "setting": "[4]", "value": "0% and 14.29%"}, {"measurement": "Population Mitochondria Different-Phenotype (%)", "setting": "[4]", "value": "78.57% and 57.14%"}, {"measurement": "Population Mitotic Cells (%)", "setting": "[4]", "value": "53.29% and 44.12%"}, {"measurement": "Population Normal (%)", "setting": "[4]", "value": "98.15% and 99.32%"}, {"measurement": "Population Pyknosed Nuclei (%)", "setting": "[4]", "value": "78.77% and 93.15%"}, {"measurement": "Population Tubulin-Different-Phenotype (%)", "setting": "[4]", "value": "92.86% and 85.71%"}, {"measurement": "Total Cell Count", "setting": "[4]", "value": "216 and 147"}, {"measurement": "Population Apoptotic (%)", "setting": "[5]", "value": "12.5% and 24.62%"}, {"measurement": "Population Fragmented Nuclei (%)", "setting": "[5]", "value": "3.19% and 2.61%"}, {"measurement": "Population Healthy Nuclei (%)", "setting": "[5]", "value": "82.92% and 54.9%"}, {"measurement": "Population Hoechst High Intensity Objects (%)", "setting": "[5]", "value": "0% and 1.29%"}, {"measurement": "Population Membrane Permeable-Phenotype (%)", "setting": "[5]", "value": "4.07% and 0%"}, {"measurement": "Population Mitochondria Different-Phenotype (%)", "setting": "[5]", "value": "28.52% and 35.71%"}, {"measurement": "Population Mitotic Cells (%)", "setting": "[5]", "value": "87.5% and 75.38%"}, {"measurement": "Population Normal (%)", "setting": "[5]", "value": "100% and 98.71%"}, {"measurement": "Population Apoptotic (%)", "setting": "[6]", "value": "59.7% and 87.84%"}, {"measurement": "Population Fragmented Nuclei (%)", "setting": "[6]", "value": "1.25% and 4.94%"}, {"measurement": "Population Hoechst High Intensity Objects (%)", "setting": "[6]", "value": "2.44% and 0%"}, {"measurement": "Population Membrane Permeable-Phenotype (%)", "setting": "[6]", "value": "0.97% and 0%"}, {"measurement": "Population Mitochondria Different-Phenotype (%)", "setting": "[6]", "value": "87.38% and 100%"}, {"measurement": "Population Normal (%)", "setting": "[6]", "value": "97.56% and 100%"}, {"measurement": "Population Pyknosed Nuclei (%)", "setting": "[6]", "value": "55.83% and 91.36%"}, {"measurement": "Population Tubulin-Different-Phenotype (%)", "setting": "[6]", "value": "73.79% and 100%"}, {"measurement": "Total Cell Count", "setting": "[6]", "value": "246 and 162"}]}]}
